Test results: ChEMBL document CHEMBL3865824, “New (E)-1-alkyl-1H-benzo[d]imidazol-2-yl)methylene)indolin-2-ones: Synthesis, in vitro cytotoxicity evaluation and apoptosis inducing studies” (Eur J Med Chem, 2016)

Legend:
[1] = Cytotoxicity against human PC3 cells assessed as reduction in cell viability after 48 hrs by MTT assay; assay type: functional, cell-based; details: PC-3, 48 h
Outline: (§1)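 Cells grown in DMEM or MEM with 10% FBS at 37 °C, 5% CO2. Seeded at 1×10^4 cells/well, incubated 48 h, then exposed to compound for 48 h with vehicle control. MTT (5 mg/mL stock) added for 4 h; formazan dissolved in DMSO, absorbance read at 570 nm. Preliminary screen at 50 µM. Compounds giving >50% inhibition were tested for dose-response curves; IC50 derived by linear regression of % inhibition versus concentration. Mean of three independent experiments in triplicate.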

[2] = Cytotoxicity against human DU145 cells assessed as reduction in cell viability after 48 hrs by MTT assay; assay type: functional, cell-based; details: DU-145, 48 h; outline: as §1
[3] = Cytotoxicity against […] cells assessed as reduction in cell viability after 48 hrs by MTT assay; assay type: functional, cell-based; details: 4T1, 48 h; outline: as §1
[4] = Cytotoxicity against human BT549 cells assessed as reduction in cell viability after 48 hrs by MTT assay; assay type: functional, cell-based; details: BT-549, 48 h; outline: as §1
[5] = Cytotoxicity against human MDA-MB-231 cells assessed as reduction in cell viability after 48 hrs by MTT assay; assay type: functional, cell-based; details: MDA-MB-231, 48 h; outline: as §1
[6] = Cytotoxicity against human MCF7 cells assessed as reduction in cell viability after 48 hrs by MTT assay; assay type: functional, cell-based; details: MCF7, 48 h; outline: as §1
[7] = Cytotoxicity against human A549 cells assessed as reduction in cell viability after 48 hrs by MTT assay; assay type: functional, cell-based; details: A549, 48 h; outline: as §1
[8] = Cytotoxicity against HGC cells assessed as reduction in cell viability after 48 hrs by MTT assay; assay type: functional, cell-based; details: Homo sapiens; outline: as §1
[9] = Cytotoxicity against human MCF10A cells assessed as reduction in cell viability after 48 hrs by MTT assay; assay type: toxicity, cell-based, MCF-10A; outline: as §1
[10] = Selectivity ratio of IC50 for human MCF10A cells to IC50 for human DU145 cells; assay type: ADME, cell-based, MCF-10A; details: MCF10A cells versus DU145 cells, read-out: Ratio IC50
[11] = Selectivity ratio of IC50 for human MCF10A cells to IC50 for […] cells; assay type: ADME, cell-based, MCF-10A; details: MCF10A cells versus 4TI cells, read-out: Ratio IC50
[12] = Selectivity ratio of IC50 for human MCF10A cells to IC50 for human MDA-MB-231 cells; assay type: ADME, cell-based, MCF-10A; details: MCF10A cells versus MDA-MB-231 cells, read-out: Ratio IC50
[13] = Selectivity ratio of IC50 for human MCF10A cells to IC50 for human A549 cells; assay type: ADME, cell-based; details: MCF10A cells versus A549 cells, read-out: Ratio IC50
[14] = Cytotoxicity against human DU145 cells assessed as growth inhibition at 50 uM after 48 hrs by MTT assay relative to control; assay type: functional; details: DU-145, 48 h, read-out: GI; outline: as §1
[15] = Cytotoxicity against human PC3 cells assessed as growth inhibition at 50 uM after 48 hrs by MTT assay relative to control; assay type: functional; details: PC-3, 48 h, read-out: GI; outline: as §1
[16] = Cytotoxicity against […] cells assessed as growth inhibition at 50 uM after 48 hrs by MTT assay relative to control; assay type: functional; details: Mus musculus, 4T1, 48 h; read-out: GI; outline: as §1
[17] = Cytotoxicity against human BT549 cells assessed as growth inhibition at 50 uM after 48 hrs by MTT assay relative to control; assay type: functional; details: BT-549, 48 h, read-out: GI; outline: as §1
[18] = Cytotoxicity against human MDA-MB-231 cells assessed as growth inhibition at 50 uM after 48 hrs by MTT assay relative to control; assay type: functional; details: MDA-MB-231, 48 h, read-out: GI; outline: as §1
[19] = Cytotoxicity against human MCF7 cells assessed as growth inhibition at 50 uM after 48 hrs by MTT assay relative to control; assay type: functional; details: MCF7, 48 h, read-out: GI; outline: as §1
[20] = Cytotoxicity against human A549 cells assessed as growth inhibition at 50 uM after 48 hrs by MTT assay relative to control; assay type: functional; details: A549, 48 h, read-out: GI; outline: as §1
[21] = Cytotoxicity against HGC cells assessed as growth inhibition at 50 uM after 48 hrs by MTT assay relative to control; assay type: functional; details: Homo sapiens, read-out: GI; outline: as §1
[22] = Selectivity ratio of IC50 for human MCF10A cells to IC50 for human PC3 cells; assay type: ADME, cell-based, MCF-10A; details: MCF10A cells versus PC3 cells, read-out: Ratio IC50
[23] = Selectivity ratio of IC50 for human MCF10A cells to IC50 for human BT549 cells; assay type: ADME, cell-based, MCF-10A; details: MCF10A cells versus BT549 cells, read-out: Ratio IC50
[24] = Selectivity ratio of IC50 for human MCF10A cells to IC50 for human MCF7 cells; assay type: ADME, cell-based, MCF-10A; details: MCF10A cells versus MCF7 cells, read-out: Ratio IC50
[25] = Selectivity ratio of IC50 for human MCF10A cells to IC50 for HGC cells; assay type: ADME, cell-based, MCF-10A; details: MCF10A cells versus HGC cells, read-out: Ratio IC50
[26] = Cell cycle arrest in human MDA-MB-231 cells assessed as accumulation at G0/G1 phase at 4 uM after 24 hrs by propidium iodide staining based FACS analysis (reference value: 50.4 %); assay type: functional
Outline: (§2)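 MDA-MB-231 at 1×10^6 cells/well treated with 1, 2 or 4 µM for 24 h, with a DMSO control. Cells harvested by trypsin, washed with PBS and fixed in 70% ethanol for 30 min at 4 °C. Stained 15 min at room temperature in the dark with PI buffer containing Triton X and DNase-free RNase A. Analysed by flow cytometry; G0/G1, S and G2/M fractions quantified.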

[27] = Cell cycle arrest in human MDA-MB-231 cells assessed as accumulation at G2/M phase at 4 uM after 24 hrs by propidium iodide staining based FACS analysis (reference value: 26 %); assay type: functional; outline: as §2
[28] = Cell cycle arrest in human MDA-MB-231 cells assessed as accumulation at S phase at 4 uM after 24 hrs by propidium iodide staining based FACS analysis (reference value: 24.6 %); assay type: functional; outline: as §2

Compound: CC(C)n1c(/C=C2/C(=O)Nc3ccc(Cl)cc32)nc2ccccc21
- IC50 [1]: 38.1 µM
- IC50 [2]: 36.4 µM
- IC50 [3]: 35.7 µM
- IC50 [4]: 35.1 µM
- IC50 [5]: 25.1 µM
- IC50 [6]: 24 µM
- IC50 [7]: 35.2 µM
- IC50 [8]: 32.8 µM
- IC50 at 48 h [9]: 68.8 µM
- selectivity ratio [10]: 2 to 3
- selectivity ratio [11]: 2 to 3
- selectivity ratio [12]: 2 to 3
- selectivity ratio [13]: 2 to 3
- inhibition of growth at 50 µM [14]: > 50%
- inhibition of growth at 50 µM [15]: > 50%
- inhibition of growth at 50 µM [16]: > 50%
- inhibition of growth at 50 µM [17]: > 50%
- inhibition of growth at 50 µM [18]: > 50%
- inhibition of growth at 50 µM [19]: > 50%
- inhibition of growth at 50 µM [20]: > 50%
- inhibition of growth at 50 µM [21]: > 50%
- selectivity ratio [22]: 2 to 3
- selectivity ratio [23]: 2 to 3
- selectivity ratio [24]: 2 to 3
- selectivity ratio [25]: 2 to 3

Compound: CCN(CC)CCNC(=O)c1c(C)[nH]c(/C=C2\C(=O)Nc3ccc(F)cc32)c1C [SUNITINIB]
- Activity [26]: 67.6%
- IC50 [2]: 16.4 µM
- IC50 [4]: 15.5 µM
- IC50 [5]: 7.44 µM
- IC50 [6]: 23.8 µM
- IC50 [7]: 14.4 µM
- Activity [27]: 13.9%
- Activity [28]: 18.3%
